Results: ChEMBL document CHEMBL4368886, “Design, synthesis, and biological activity of novel ammonium salts containing sterically hindered phenolic fragment and phosphoryl group” (Medchemcomm, 2018)
In brackets after ≈: the same amount, converted by molar mass. Activity calls are given as the source filed them. The rule behind the calls is not given here.

Experiments:
Staphylococcus aureus [1] = assay: Antimicrobial activity against Staphylococcus aureus 209p measured every 24 hrs for 5 days by two-fold serial dilution method; assay type: functional
Bacillus cereus [2] = assay: Antimicrobial activity against Bacillus cereus ATCC 8035 measured every 24 hrs for 5 days by two-fold serial dilution method; assay type: functional
Escherichia coli [3] = assay: Antimicrobial activity against Escherichia coli CDC F-50 measured every 24 hrs for 5 days by two-fold serial dilution method; assay type: functional
Pseudomonas aeruginosa [4] = assay: Antimicrobial activity against Pseudomonas aeruginosa ATCC 9027 measured every 24 hrs for 5 days by two-fold serial dilution method; assay type: functional
Aspergillus niger [5] = assay: Antimicrobial activity against Aspergillus niger BKMF-1119 measured after 14 days by two-fold serial dilution method; assay type: functional, organism-based
[6] = test system: Trichophyton mentagrophytes; assay: Antimicrobial activity against Trichophyton mentagrophytes var. gypseum 1773 measured after 14 days by two-fold serial dilution method; assay type: functional
Candida albicans [7] = assay: Antimicrobial activity against Candida albicans 855-653 measured after 14 days by two-fold serial dilution method; assay type: functional
Staphylococcus aureus [8] = assay: Bactericidal activity against Staphylococcus aureus 209p measured after 4 hrs; assay type: functional
In short: (§1)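 Microbicidal (bactericidal/fungicidal) concentration, killing of microbial cells, determined per literature procedures; tests in duplicate, repeated twice.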

Bacillus cereus [9] = assay: Bactericidal activity against Bacillus cereus ATCC 8035 measured after 4 hrs; assay type: functional; settings: ATCC 8035, 4 h; in short: as §1
Escherichia coli [10] = assay: Bactericidal activity against Escherichia coli CDC F-50 measured after 4 hrs; assay type: functional; in short: as §1
Pseudomonas aeruginosa [11] = assay: Bactericidal activity against Pseudomonas aeruginosa ATCC 9027 measured after 4 hrs; assay type: functional; in short: as §1
Aspergillus niger [12] = assay: Bactericidal activity against Aspergillus niger BKMF-1119 measured after 4 hrs; assay type: functional, organism-based; in short: as §1
[13] = test system: Trichophyton mentagrophytes var. granulosum; assay: (§2) Bactericidal activity against Trichophyton mentagrophytes var. granulosum 1773 measured after 4 hrs; assay type: functional; in short: as §1
Candida albicans [14] = assay: Bactericidal activity against Candida albicans 855-653 measured after 4 hrs; assay type: functional; in short: as §1
WI-38 [15] = assay: Cytotoxicity against human WI38 cells assessed as reduction in cell viability at 47 uM by Cytell imaging analysis; assay type: cell-based; settings: wi-38, 47 µM
In short: (§3)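 WI-38 human embryonic lung and Chang liver cells exposed to compounds at three concentrations each (0.70–47.0 μM range, spanning antimicrobial concentrations); cytotoxicity read as number of viable cells counted.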

WI-38 [16] = assay: Cytotoxicity against human WI38 cells assessed as reduction in cell viability at 0.7 to 11.3 uM by Cytell imaging analysis; assay type: cell-based; settings: wi-38, 11.3 µM; in short: as §3
[17] = Cytotoxicity against human Chang cells assessed as reduction in cell viability at 47 uM by Cytell imaging analysis; assay type: cell-based; in short: as §3
[18] = Cytotoxicity against human Chang cells assessed as reduction in cell viability at 0.7 to 11.3 uM by Cytell imaging analysis; assay type: cell-based; in short: as §3
[19] = Antioxidant activity assessed as ABAP free radical scavenging activity by measuring decrease in chemiluminescence intensity at 0.5 mM; assay type: functional; set-up: scale not given: the % may be the effect or the level left
In short: (§4)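 Chemiluminescent radical system of ABAP (2,2′-azobis(2-methylpropionamidine) dihydrochloride) plus luminol in buffer, total 1.000 mL; baseline recorded, then test substance added at 0.25, 0.50 or 1.00 mM; chemiluminescence intensity followed over time and expressed as percent of initial value. Ionol used as reference antioxidant.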

[20] = Antioxidant activity assessed as ABAP free radical scavenging activity by measuring decrease in chemiluminescence intensity at 0.25 mM; assay type: functional; set-up: scale not given: the % may be the effect or the level left; in short: as §4
[21] = Antioxidant activity assessed as ABAP free radical scavenging activity by measuring decrease in chemiluminescence intensity at 1 mM; assay type: functional; set-up: scale not given: the % may be the effect or the level left; in short: as §4
[22] = as §2; assay type: functional; settings: Trichophyton mentagrophytes, 1773, 4 h; in short: as §1
[23] = Antioxidant activity assessed as ABAP free radical scavenging activity by measuring decrease in chemiluminescence intensity at 0.25 mM measured after 400 secs; assay type: functional; in short: as §4
[24] = Antioxidant activity assessed as ABAP free radical scavenging activity by measuring decrease in chemiluminescence intensity at 0.5 mM measured after 500 secs; assay type: functional; in short: as §4
[25] = Antioxidant activity assessed as ABAP free radical scavenging activity by measuring decrease in chemiluminescence intensity at 1 mM measured after 600 secs; assay type: functional; set-up: scale not given: the % may be the effect or the level left; in short: as §4

Row | SMILES | MIC (Staphylococcus aureus [1]) | MIC (Bacillus cereus [2]) | MIC (Escherichia coli [3]) | MIC (Pseudomonas aeruginosa [4]) | MIC (Aspergillus niger [5]) | MIC [6] | MIC (Candida albicans [7]; 855-653, 336 h) | MIC (Staphylococcus aureus [8]) | MIC (Bacillus cereus [9]) | MIC (Pseudomonas aeruginosa [11]) | MIC (Aspergillus niger [12]) | MIC [13] | MIC (Candida albicans [14]; 855-653, 4 h) | Activity (WI-38 [16]) | Activity [18] | Activity [19] | Activity [20] | MIC (Escherichia coli [10]) | other results
1 | CCCCCCCCCC[N+](C)(C)CCNC(c1cc(C(C)(C)C)c(O)c(C(C)(C)C)c1)P(=O)(OCC)OCC.[Br-] (configuration not stated) | 2.9 µM | 2.9 µM | 94.1 µM | 94.1 µM | inactive | inactive | 47 µM | 2.9 µM | 2.9 µM | inactive | inactive | inactive | 47 µM | Non-Toxic | Non-Toxic | 26% | 44% |  | MIC (Escherichia coli [10]; CDC F-50, 4 h): 188 µM; Activity (WI-38 [15]): Toxic; Activity [17]: Toxic; Activity [21]: 20%
2 | CC(=O)N1CCN(c2ccc(OCC3COC(Cn4ccnc4)(c4ccc(Cl)cc4Cl)O3)cc2)CC1 (configuration not stated) [KETOCONAZOLE] |  |  |  |  |  |  | 7.6 µM (≈ 4.04 µg/mL) |  |  |  |  |  | 15.2 µM (≈ 8.08 µg/mL) |  |  |  |  |  | MIC ([6]; var. gypseum 1773, 336 h): 7.6 µM (≈ 4.04 µg/mL); MIC [22]: 15.2 µM (≈ 8.08 µg/mL)
3 | CCCCCCCCCC[N+](C)(C)CCNC(c1cc(C(C)(C)C)c(O)c(C(C)(C)C)c1)P(=O)(OC(C)C)OC(C)C.[Br-] (configuration not stated) | 2.7 µM | 5.6 µM | inactive | inactive | inactive | inactive | 11.3 µM | 5.6 µM | 90 µM | inactive | inactive | inactive | 11.3 µM | Non-Toxic | Non-Toxic |  |  | inactive | 
4 | CCCCCCCCCC[N+](C)(C)CCCNC(c1cc(C(C)(C)C)c(O)c(C(C)(C)C)c1)P(=O)(OC(C)C)OC(C)C.[Br-] (configuration not stated) | 0.7 µM | 2.7 µM | 44.3 µM | 22 µM | inactive | inactive | 11 µM | 1.3 µM | 177 µM |  | inactive | inactive | 11 µM | Non-Toxic | Non-Toxic | 26% | 44% |  | MIC (Escherichia coli [10]; CDC F-50, 4 h): 177 µM; MIC (Pseudomonas aeruginosa [11]; ATCC 9027, 4 h): 44.3 µM; Activity [23]: Active; Activity [24]: Active; Activity [25]: 26%
5 | CCOP(=O)(OCC)C(NCCC[N+](C)(C)CC)c1cc(C(C)(C)C)c(O)c(C(C)(C)C)c1 (configuration not stated) | 442 µM | 221 µM | inactive | inactive | inactive | inactive |  | 442 µM | 221 µM | inactive | inactive | inactive | > 500 µM |  |  | 26% | 44% | inactive | MIC (Candida albicans [7]): inactive; Activity [25]: 26%
6 | CCOP(=O)(OCC)C(NCC[N+](C)(C)CC)c1cc(C(C)(C)C)c(O)c(C(C)(C)C)c1 (configuration not stated) | 56.8 µM | 56.8 µM | inactive | inactive | inactive | inactive |  | 56.8 µM | 56.8 µM | inactive | inactive | inactive |  |  |  |  |  | inactive | MIC (Candida albicans [7]): inactive; MIC (Candida albicans [14]): inactive
7 | CCCCCCCC[N+](C)(C)CCCNC(=O)CCc1cc(C(C)(C)C)c(O)c(C(C)(C)C)c1 | 28 µM | 28.1 µM | inactive | inactive | inactive | inactive | 28 µM | 28 µM | 28.1 µM | inactive | inactive | inactive | 56.3 µM |  |  |  |  | inactive | 
